In brackets after ≈: the same amount, converted by molar mass.
Columns and labels:
[1] = Cytotoxicity against human A549 cells assessed as decrease in cell viability after 6 days by MTT assay; type: functional, cell-based; settings: A549, 144 h
In short: (§1)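 Cell lines from College of Pharmacy, Hebei University, grown in DMEM with 5% fetal bovine serum at 37 °C under 5% CO2. Viability read by MTT method, IC50 values derived. Epirubicin served as positive control.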

[2] = Antifungal activity against Diaporthe medusaea nitschke after 4 to 14 days by serial dilution method; type: functional; settings: Diaporthe rudis
In short: (§2)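 Fungal strains kept on potato dextrose agar. Antifungal activity tested following NCCLS recommendations, with MIC values as the read-out. Prochloraz served as positive control.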

[3] = Antifungal activity against Exserohilum turcicum after 4 to 14 days by serial dilution method; type: functional; settings: Setosphaeria turcica; in short: as §2
[4] = Cytotoxicity against human HeLa cells assessed as decrease in cell viability after 6 days by MTT assay; type: functional, cell-based; settings: 144 h; in short: as §1
[5] = Antifungal activity against Bipolaris oryzae after 4 to 14 days by serial dilution method; type: functional
In short: (§3)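 Fungus maintained on potato dextrose agar. Antifungal activity determined as MIC following NCCLS (National […] for Clinical Laboratory Standards) recommendations, with prochloraz as the reference antifungal.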

[6] = Antifungal activity against Phytophthora parasitica var. nicotianae after 4 to 14 days by serial dilution method; type: functional; in short: as §2
Alternaria citri = experiment: Antifungal activity against Alternaria citri after 4 to 14 days by serial dilution method; type: functional; in short: as §3
Alternaria brassicicola = experiment: Antifungal activity against Alternaria brassicicola after 4 to 14 days by serial dilution method; type: functional; in short: as §2
[7] = Cytotoxicity against human MCF7 cells assessed as decrease in cell viability after 6 days by MTT assay; type: functional, cell-based; settings: MCF7, 144 h; in short: as §1
[8] = Antifungal activity against Ceratocystis paradoxa moreau after 4 to 14 days by serial dilution method; type: functional; settings: Thielaviopsis; in short: as §2
[9] = Antifungal activity against Pestallozzia theae after 4 to 14 days by serial dilution method; type: functional; in short: as §2
Colletotrichum truncatum = experiment: Antifungal activity against Colletotrichum capsici after 4 to 14 days by serial dilution method; type: functional; in short: as §2

Row | SMILES | IC50 [1] [µM] | MIC [2] [µM] | MIC [3] [µM] | IC50 [4] [µM] | MIC [5] [µM] | MIC [6] [µM] | MIC (Alternaria citri) [µM] | MIC (Alternaria brassicicola) [µM] | IC50 [7] [µM] | MIC [8] [µM] | MIC [9] [µM] | MIC (Colletotrichum truncatum) [µM]
1 | COc1c(O)cc2c(c1OC)-c1ccc(O)cc1CC2 [ERIANTHRIDIN] | > 10 | > 400 | > 400 | > 10 | > 400 | > 400 | > 400 | > 400 | > 10 | > 400 | > 400 | > 400
2 | COc1cc(O)c2c(c1-c1c(OC)cc(O)c3c1CCc1cc(O)ccc1-3)CCc1cc(O)ccc1-2 | > 10 | > 400 | > 400 | > 10 | > 400 | > 400 | > 400 | > 400 | > 10 | > 400 | > 400 | > 400
3 | COc1cc2c(c(O)c1OC)-c1ccc(O)cc1CC2 [EPHEMERANTHOL A] | > 10 | > 400 | > 400 | > 10 | > 400 | > 400 | > 400 | > 400 | > 10 | > 400 | > 400 | > 400
4 | COc1c(O)cc2ccc3cc(O)ccc3c2c1OC [NUDOL] | > 10 | > 400 | > 400 | > 10 | > 400 | > 400 | > 400 | > 400 | > 10 | > 400 | > 400 | > 400
5 | COc1cc(O)c2c(c1)CCc1cccc(O)c1-2 | > 10 | > 400 | > 400 | > 10 | > 400 | > 400 | > 400 | > 400 | > 10 | > 400 | > 400 | > 400
6 | COc1cc(O)c2c(c1)CCc1cc(O)ccc1-2 [LUSIANTHRIDIN] | > 10 | > 400 | > 400 | > 10 | > 400 | > 400 | > 400 | > 400 | > 10 | > 400 | > 400 | > 400
7 | COc1cc2c(c(OC)c1O)-c1ccc(O)cc1CC2 [FLAVANTHRIDIN] | > 10 | > 400 | > 400 | > 10 | > 400 | > 400 | > 400 | > 400 | > 10 | > 400 | > 400 | > 400
8 | COC1=CC(=O)C[C@@]2(CCc3cccc(O)c32)C1=O | 9.9 | > 400 | > 400 | 9.8 | > 400 | > 400 | > 400 | > 400 | 9.4 | > 400 | > 400 | > 400
9 | Oc1cccc(CCc2cc(O)cc(O)c2)c1 | > 10 | 217 (≈ 50.1 µg/mL) | 109 (≈ 25 µg/mL) | > 10 | 109 (≈ 25 µg/mL) | 218 (≈ 50.1 µg/mL) | 109 (≈ 25 µg/mL) | > 400 | > 10 | 109 (≈ 25 µg/mL) | 217 (≈ 50.1 µg/mL) | 109 (≈ 25 µg/mL)
10 | COc1cc(O)cc(CCc2ccc(O)c(OC)c2)c1 [GIGANTOL] | > 10 | 91.2 (≈ 25 µg/mL) | 182 (≈ 50 µg/mL) | > 10 | 182 (≈ 50 µg/mL) | 365 (≈ 100 µg/mL) | 91.2 (≈ 25 µg/mL) | 182 (≈ 50 µg/mL) | > 10 | 91.2 (≈ 25 µg/mL) | 91.2 (≈ 25 µg/mL) | 91.2 (≈ 25 µg/mL)
11 | COc1cc(O)cc(CCc2cccc(O)c2)c1 [BATATASIN III] | > 10 | 205 (≈ 50.1 µg/mL) | 102 (≈ 25 µg/mL) | > 10 | 102 (≈ 25 µg/mL) | 205 (≈ 50.1 µg/mL) | 102 (≈ 25 µg/mL) | 102 (≈ 25 µg/mL) | > 10 | 102 (≈ 25 µg/mL) | 205 (≈ 50.1 µg/mL) | 102 (≈ 25 µg/mL)
12 | COc1cc(O)c2c(c1)CCc1cc(O)c(-c3c(O)c4cccc(O)c4c4c(OC)cc(OC)cc34)cc1-2 | > 10 | > 400 | > 400 | > 10 | > 400 | > 400 | > 400 | > 400 | > 10 | > 400 | > 400 | > 400
13 | COc1cc(CCc2cc(O)cc(O)c2)ccc1O [TRISTIN] | > 10 | 192 (≈ 50.1 µg/mL) | 385 (≈ 100 µg/mL) | > 10 | 96.2 (≈ 25 µg/mL) | 385 (≈ 100 µg/mL) | 96.2 (≈ 25 µg/mL) | 192 (≈ 50.1 µg/mL) | > 10 | 96.2 (≈ 25 µg/mL) | 96.2 (≈ 25 µg/mL) | 96.2 (≈ 25 µg/mL)
14 | COc1cc(O)cc2c1-c1c(O)cccc1CC2 [HIRCINOL] | > 10 | > 400 | > 400 | > 10 | > 400 | > 400 | > 400 | > 400 | > 10 | > 400 | > 400 | > 400
15 | COC1=CC(=O)C[C@H]2CCc3cccc(O)c3[C@@]12O | > 10 | > 400 | > 400 | > 10 | > 400 | > 400 | > 400 | > 400 | > 10 | > 400 | > 400 | > 400
16 | COC1=CC(=O)c2c(ccc3cc(O)c(O)cc23)C1=O | > 10 | > 400 | > 400 | > 10 | > 400 | > 400 | > 400 | > 400 | > 10 | > 400 | > 400 | > 400
17 | COc1cc(O)c2c(c1)CCc1cc(Oc3cc(OC)c(O)c4c3CCc3cc(O)ccc3-4)ccc1-2 | > 10 | > 400 | > 400 | > 10 | > 400 | > 400 | > 400 | > 400 | > 10 | > 400 | > 400 | > 400
18 | COc1cc(OC)c2c(cc(O)c3cccc(O)c32)c1-c1ccc(O)c2c1ccc1cc(O)cc(OC)c12 | > 10 | > 400 | > 400 | > 10 | > 400 | > 400 | > 400 | > 400 | > 10 | > 400 | > 400 | > 400
19 | COC1=CC(=O)C[C@H]2CC(=O)c3cccc(O)c3[C@@]12O | > 10 | > 400 | > 400 | > 10 | > 400 | > 400 | > 400 | > 400 | > 10 | > 400 | > 400 | > 400
20 | CCCN(CCOc1c(Cl)cc(Cl)cc1Cl)C(=O)n1ccnc1 [PROCHLORAZ] | – | 133 (≈ 50.2 µg/mL) | 33.3 (≈ 12.5 µg/mL) | – | 133 (≈ 50.2 µg/mL) | 133 (≈ 50.2 µg/mL) | 66.7 (≈ 25.1 µg/mL) | 33.3 (≈ 12.5 µg/mL) | – | 66.7 (≈ 25.1 µg/mL) | 66.7 (≈ 25.1 µg/mL) | 33.3 (≈ 12.5 µg/mL)
